Assays:
[1] = folding enthalpy; higher = less favourable; fluorescence melt of hairpins on a sequencing array, two-state fit; conditions: sodium 0.088 M
In short: (§1)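 Melting temperature and folding enthalpy were obtained by bootstrapped two-state fitting. Fits used Cy3 fluorescence of library hairpins with annealed Cy3 and quencher oligos on a sequenced MiSeq flow cell, imaged in 50 mM Na-HEPES pH 8.0, 25 mM NaCl in 2.5 °C steps up to 60 °C and normalised to pre-quench Cy3 and control constructs. Four replicates were combined by inverse-variance weighting, and fitted temperatures were raised by 9.35 °C to match UV melts.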

[2] = melting temperature; fluorescence melt of hairpins on a sequencing array, two-state fit, raised by 9.35 °C to match UV melts; conditions: sodium 0.088 M
In short: as §1

| Sequence | folding enthalpy [1] [kcal/mol] | Tm [2] [°C] |
| --- | --- | --- |
| GGAGGCCGAAAGGCTTCC (((.(((....))).))) | -28.9 | 64.2 |
| GGAGGCGAAAGCCTCTCC ((((((....)))..))) | -8.68 | 54.2 |
| GGAGGCGGAAACGCTTCC (((.(((....))).))) | -36.9 | 55.2 |
| GGAGGGCGAAAGCCTCC (((.(((....)))))) | -18.7 | 61.9 |
| GGAGGGGGAAACCCCTCC (((((((....))))))) | -32 | 69.3 |
| GGAGGGGGAAACCCCTTC (.(((((....))))).) | -24.1 | 50.6 |
| GGAGGTGGAAACACCTTC (.(((((....))))).) | -29 | 51.4 |
| GGAGGTGGAAACACTTCC (((.(((....))).))) | -35.2 | 48.2 |
| GGAGGTGGAAACATCTCC ((((.((....)).)))) | -44.1 | 49.1 |
| GGAGGTGGAAACGCTTCC (((.(.(....).).))) | -23.3 | 34.3 |
| GGAGTAACGAAAGTTTCC (((..(((....)))))) | -16.6 | 30.7 |
| GGAGTACGAAAGTAGTCC (((.(((....))).))) | -40.4 | 55.2 |
| GGAGTCCGAAAGGAATCC (((.(((....))).))) | -41.5 | 56.4 |
| GGAGTCGAAAGACAATCC ((((((....)))..))) | -15.4 | 32.5 |
| GGAGTCGAAAGACATTCC ((((((....)))..))) | -12.7 | 27.9 |
| GGAGTCGAAAGACCCTCC ((((((....)))..))) | -16.7 | 48 |
| GGAGTCGAAAGACGTCC ((((((....))).))) | -14.7 | 46 |
| GGAGTCGCGAAAGCGTCC (((..(((....)))))) | -12.3 | 34.1 |
| GGAGTCGGAAACAACTCC (((((.(....).))))) | -32.6 | 41.5 |
| GGAGTCGGAAACGATTCC (((.(((....))).))) | -30.1 | 50.3 |
| GGAGTCGGAAACGGCTCC ((((.((....)).)))) | -45.8 | 61 |
| GGAGTCTCGAAAGAGTCC (((..(((....)))))) | -20.1 | 41.7 |
| GGAGTGGGAAACCACTTC (.(((((....))))).) | -20.2 | 49.4 |

| Sequence | folding enthalpy [1] [kcal/mol] | Tm [2] [°C] |
| --- | --- | --- |
| GGAGTGGGAAACTGCTCC ((((..(....)..)))) | -31.5 | 44.5 |
| GGAGTTCCGAAAGGATCC (((..(((....)))))) | -12.8 | 31 |
| GGAGTTCGAAAGAATTCC (((.(((....))).))) | -39.8 | 48.6 |
| GGAGTTGCGAAAGCATCC (((..(((....)))))) | -12.7 | 32.5 |
| GGAGTTGGAAACAATTCC (((.(((....))).))) | -29.6 | 43 |
| GGAGTTGGAAACGATTCC (((.(.(....).).))) | -19.6 | 40.8 |
| GGATAACGAAAGTTGTCC (((.(((....))).))) | -47.7 | 52.7 |
| GGATAAGGAAACTTATTC (.(((((....))))).) | -21.2 | 30.4 |
| GGATACGAAAGTAAGTCC ((((((....)))..))) | -9.06 | 22.2 |
| GGATACGAAAGTAATCC ((((((....))).))) | -27 | 44.6 |
| GGATACGCGAAAGCGTCC (((..(((....)))))) | -8.9 | 33 |
| GGATACGGAAACGTATCC (((((((....))))))) | -40.9 | 64.2 |
| GGATAGCGAAAGCTCTCC (((.(((....))).))) | -30.9 | 45.4 |
| GGATAGCGAAAGCTTCC (((.(((....)))))) | -19 | 48.1 |
| GGATATGAAAATATCC ((((((....)))))) | -31.6 | 50.9 |
| GGATATTCGAAAGAATCC (((..(((....)))))) | -13.6 | 26.9 |
| GGATCAGGAAACCGATCC (((((.(....).))))) | -39 | 46.4 |
| GGATCCGAAAGGAATCC ((((((....))).))) | -31.7 | 50.8 |
| GGATCCGAAAGGACATCC ((((((....)))..))) | -17.6 | 37.2 |
| GGATCCGAAAGGACCTCC ((((((....)))..))) | -15.5 | 47.2 |
| GGATCCGAAAGGATGTCC ((((((....)))..))) | -12.5 | 35.2 |
| GGATCCGAAAGGATTCC ((((((....))).))) | -30.2 | 51.7 |

Source: the array DNA melting data of Ke et al. (doi:10.1101/2024.01.08.574731)
